Measurements from ChEMBL document CHEMBL4689842, “EUbOPEN Chemogenomics Library wave 1” (2021).

System: HEK-293T
Experiment: Multiplex assay against HEK293T
Assay type: toxicity, cell-based
Conditions: human
In short: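 Cells were classed with CellPathfinder machine-learning gating, first as Hoechst high-intensity objects or normal cells, then (normal cells) as healthy, pyknosed or fragmented nuclei, and finally (pyknosed cells) as mitotic or apoptotic. Staining of live cells at seeding used Hoechst33342, BioTracker Green Microtubule Cytoskeleton Dye, MitoTracker Red and Annexin V Alexa Fluor 680, with imaging on a CQ1 microscope at 37°C and 5% CO2 after compound addition. Tubulin, mitochondrial-mass and membrane-permeability phenotypes are per cents of healthy-nucleus cells.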

[1] = 12 h, 1 µM, compound concentration 1 uM, replicate 1
[2] = 12 h, 1 µM, compound concentration 1 uM, replicate 2
[3] = 12 h, 10 µM, compound concentration 10 uM, replicate 1
[4] = 12 h, 10 µM, compound concentration 10 uM, replicate 2
[5] = 24 h, 1 µM, compound concentration 1 uM, replicate 1
[6] = 24 h, 1 µM, compound concentration 1 uM, replicate 2
[7] = 24 h, 10 µM, compound concentration 10 uM, replicate 1
[8] = 24 h, 10 µM, compound concentration 10 uM, replicate 2
[9] = 48 h, 1 µM, compound concentration 1 uM, replicate 1
[10] = 48 h, 1 µM, compound concentration 1 uM, replicate 2
[11] = 48 h, 10 µM, compound concentration 10 uM, replicate 1
[12] = 48 h, 10 µM, compound concentration 10 uM, replicate 2

SMILES: Cc1ccccc1C(c1ccccc1C)N1C2CCC1CC(O)(c1ccccc1)C2 (stereo not drawn)
- Population Apoptotic (%) [1]: 48%
- Population Healthy Nuclei (%) [1]: 40%
- Population Mitotic Cells (%) [1]: 51%
- Population Normal (%) [1]: 82%
- Population Pyknosed Nuclei (%) [1]: 48%
- Total Cell Count [1]: 233
- Population Apoptotic (%) [2]: 13%
- Population Healthy Nuclei (%) [2]: 39%
- Population Mitotic Cells (%) [2]: 86%
- Population Normal (%) [2]: 94%
- Population Pyknosed Nuclei (%) [2]: 55%
- Total Cell Count [2]: 261
- Population Apoptotic (%) [3]: 53%
- Population Healthy Nuclei (%) [3]: 36%
- Population Mitotic Cells (%) [3]: 46%
- Population Normal (%) [3]: 88%
- Population Pyknosed Nuclei (%) [3]: 54%
- Total Cell Count [3]: 350
- Population Healthy Nuclei (%) [4]: 26%
- Population Mitotic Cells (%) [4]: 78%
- Population Normal (%) [4]: 96%
- Population Pyknosed Nuclei (%) [4]: 69%
- Total Cell Count [4]: 210
- Population Apoptotic (%) [5]: 43%
- Population Healthy Nuclei (%) [5]: 45%
- Population Mitotic Cells (%) [5]: 56%
- Population Normal (%) [5]: 82%
- Population Pyknosed Nuclei (%) [5]: 40%
- Total Cell Count [5]: 254
- Population Apoptotic (%) [6]: 13%
- Population Healthy Nuclei (%) [6]: 61%
- Population Mitotic Cells (%) [6]: 86%
- Population Normal (%) [6]: 98%
- Population Pyknosed Nuclei (%) [6]: 32%
- Total Cell Count [6]: 355
- Population Apoptotic (%) [7]: 49%
- Population Healthy Nuclei (%) [7]: 42%
- Population Mitotic Cells (%) [7]: 50%
- Population Normal (%) [7]: 91%
- Population Pyknosed Nuclei (%) [7]: 48%
- Total Cell Count [7]: 339
- Population Healthy Nuclei (%) [8]: 43%
- Population Mitotic Cells (%) [8]: 68%
- Population Normal (%) [8]: 95%
- Population Pyknosed Nuclei (%) [8]: 53%
- Total Cell Count [8]: 229
- Population Healthy Nuclei (%) [9]: 49%
- Population Mitotic Cells (%) [9]: 68%
- Population Normal (%) [9]: 87%
- Population Pyknosed Nuclei (%) [9]: 28%
- Total Cell Count [9]: 301
- Population Healthy Nuclei (%) [10]: 85%
- Population Mitotic Cells (%) [10]: 87%
- Population Normal (%) [10]: 98%
- Population Pyknosed Nuclei (%) [10]: 10%
- Total Cell Count [10]: 568
- Population Apoptotic (%) [11]: 50%
- Population Healthy Nuclei (%) [11]: 45%
- Population Mitotic Cells (%) [11]: 49%
- Population Normal (%) [11]: 91%
- Population Pyknosed Nuclei (%) [11]: 42%
- Total Cell Count [11]: 372
- Population Apoptotic (%) [12]: 23%
- Population Healthy Nuclei (%) [12]: 72%
- Population Mitotic Cells (%) [12]: 76%
- Population Normal (%) [12]: 97%
- Population Pyknosed Nuclei (%) [12]: 24%
- Total Cell Count [12]: 302
